Data: ChEMBL document CHEMBL4020714, “Design, synthesis, and evaluation of curcumin derivatives as Nrf2 activators and cytoprotectors against oxidative death” (Eur J Med Chem, 2017)
Calls of active or inactive are those of the source. The rule behind the calls is not given here.

Experiments:
Type in all cases: cell-based
[1] = target: T1, Nuclear factor erythroid 2-related factor 2 (Homo sapiens) (UniProt Q16236); assay: Activation of Nrf2 in human HepG2 cells assessed as increase in GCLM expression level at 5 uM in presence of 25 uM JNK inhibitor SP600125 for 1 hr prior to compound treatment by Western blot analysis
T1 sequence (whole entry): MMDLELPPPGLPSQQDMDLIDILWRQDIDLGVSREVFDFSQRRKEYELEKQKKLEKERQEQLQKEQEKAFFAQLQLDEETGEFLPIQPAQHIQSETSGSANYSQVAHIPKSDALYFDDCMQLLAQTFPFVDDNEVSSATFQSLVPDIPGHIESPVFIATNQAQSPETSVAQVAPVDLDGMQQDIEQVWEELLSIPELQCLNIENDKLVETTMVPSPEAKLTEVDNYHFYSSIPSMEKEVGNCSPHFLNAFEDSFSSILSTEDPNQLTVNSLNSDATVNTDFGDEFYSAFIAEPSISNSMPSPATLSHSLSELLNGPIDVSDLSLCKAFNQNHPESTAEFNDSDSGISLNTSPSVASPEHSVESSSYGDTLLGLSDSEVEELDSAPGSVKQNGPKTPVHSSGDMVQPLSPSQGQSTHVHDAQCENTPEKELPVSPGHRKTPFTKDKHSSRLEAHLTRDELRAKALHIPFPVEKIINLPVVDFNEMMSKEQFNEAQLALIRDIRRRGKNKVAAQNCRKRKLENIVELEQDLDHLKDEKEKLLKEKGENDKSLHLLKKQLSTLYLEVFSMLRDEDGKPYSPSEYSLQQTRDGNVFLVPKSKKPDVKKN
Method in brief: (§1)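 HepG2 cells (2×10^6/well) treated at the indicated concentrations and times. Whole-cell lysates, or nuclear and cytoplasmic fractions, are prepared and quantified by BCA. Samples are run at 40 μg/lane on 12% SDS-PAGE, transferred to nitrocellulose, probed with specific antibodies and HRP secondary (1/5000), and detected by ECL. Where used, LY294002 (15 μM), SP600125 (25 μM) or DTT (400 μM) is added 1 h before compound.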

[2] = target: T1, Nuclear factor erythroid 2-related factor 2 (Homo sapiens); assay: Activation of Nrf2 in human HepG2 cells assessed as increase in nuclear Nrf2 expression level at 5 uM after 12 hrs by Western blot analysis; method in brief: as §1
[3] = target: T1, Nuclear factor erythroid 2-related factor 2 (Homo sapiens); assay: Activation of Nrf2 in human HepG2 cells assessed as increase in GCLM expression level after 3 hrs by Western blot analysis; method in brief: as §1
[4] = target: T1, Nuclear factor erythroid 2-related factor 2 (Homo sapiens); assay: Activation of Nrf2 in human HepG2 cells assessed as increase in GCLC expression level at 5 uM in presence of 25 uM JNK inhibitor SP600125 for 1 hr prior to compound treatment by Western blot analysis; method in brief: as §1

- Activity [1]: inactive
- Activity [2]: inactive
- Activity [3]: Active
- Activity [4]: inactive
SMILES: CC(C)(C(=O)/C=C/c1ccc(O)c(O)c1)C(=O)/C=C/c1ccc(O)c(O)c1
